PERK inh: blocks human PERK kinase. inhibition, % at 5.6 µM. actives 0.17% (n = 220,000). CHO PERK-DD fusion, SEAP luminescence translation reporter. Q9NZJ5;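 active means inhibition above the mean inhibition of all tested compounds plus 3 SD, set separately per screening campaign, cut at about 2.9% in these data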;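 further: PERK kinase domain activated by AP20187 dimerizer at 100 nM; 0% = DMSO with dimerizer and 100% = rapamycin at 8.4 µM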
MDM2 E3 inh: blocks human Mdm2 ubiquitin ligase activity; Q00987; cell-based MDM2 ubiquitination luciferase reporter, 2 h; 0 = plate control, 100 = twice control, blank-subtracted; signal enhancement, % at 5 µM; actives 0.11% (n = 210,000); AID 1230;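 active means signal enhancement of 30% or more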;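 further: luminescence tracks abundance of the self-degrading MDM2-luciferase fusion protein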
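Assay system: mammalian cells stably expressing self-ubiquitinating, self-degrading MDM2 E3–luciferase fusion. Quantity: 2000 cells in each well. Medium: DMEM culture medium. Compound dosing: single-point 5 µM. Timing: cell settling 4 h, compound treatment 2 h, both 37 °C. Technique: luciferase luminescence. Read-out basis: percent signal gain over controls, blank-subtracted. Benchmarks: plate controls and plate blanks.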
PKD1 kinase inh: blocks activity of human protein kinase D1; actives 0.056% (n = 200,000); PKD1 kinase fluorescence polarization assay; Q15139; AID 797; inhibition, % (concentration not given with the values); in the data active means inhibition above about 50%
Rad51 HR inh: blocks human Rad51 in homologous recombination; hRad51 DNA strand exchange, fluorescence dequenching; inhibition, % at 10 µM; Q06609; actives 0.085% (n = 200,000);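 active means inhibition above 40% at the single screening dose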;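 further: 0% = DMSO control wells and 100% = blanks with heterologous ssDNA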
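Test system – preformed human Rad51 ssDNA filaments · Reagent – Donor/quencher-labelled 47-bp dsDNA substrate · Incubation – 37 °C 15-min filament assembly, 30-min compound preincubation, 15-min exchange · Signal – FRET fluorescence dequenching, excitation 485 nm, emission 520 nm · Read-out – percent inhibition from fluorescence, normalised to plate control and blank means · Benchmarks – plate control and blank wells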
TAG inh: inhibitors of triacylglycerol accumulation. actives 0.66% (n = 230,000). H9c2 cells, Nile Red lipid (TAG) fluorescence; cells loaded with 200 µM oleic acid. inhibition, % at 12.5 µM;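 active means pattern-corrected inhibition of lipid staining of at least 50% with the nuclear-stain viability signal not falling by more than 50%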;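 further: 0% = DMSO wells and 100% = triacsin C control wells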
Hck-Nef inh: inhibitors of human Hck kinase activated by Nef; Recombinant Hck-YEEI plus Nef, Z-Lyte FRET kinase assay; inhibition, % at 20 µM; actives 0.68% (n = 220,000);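 active means Hck-Nef kinase inhibition above about 50%, limit read from the data; inactive means inhibition below that limit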;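 further: 0% = DMSO with Hck plus Nef and 100% = Hck alone without Nef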
Target sequence (P08631 whole entry, looked up): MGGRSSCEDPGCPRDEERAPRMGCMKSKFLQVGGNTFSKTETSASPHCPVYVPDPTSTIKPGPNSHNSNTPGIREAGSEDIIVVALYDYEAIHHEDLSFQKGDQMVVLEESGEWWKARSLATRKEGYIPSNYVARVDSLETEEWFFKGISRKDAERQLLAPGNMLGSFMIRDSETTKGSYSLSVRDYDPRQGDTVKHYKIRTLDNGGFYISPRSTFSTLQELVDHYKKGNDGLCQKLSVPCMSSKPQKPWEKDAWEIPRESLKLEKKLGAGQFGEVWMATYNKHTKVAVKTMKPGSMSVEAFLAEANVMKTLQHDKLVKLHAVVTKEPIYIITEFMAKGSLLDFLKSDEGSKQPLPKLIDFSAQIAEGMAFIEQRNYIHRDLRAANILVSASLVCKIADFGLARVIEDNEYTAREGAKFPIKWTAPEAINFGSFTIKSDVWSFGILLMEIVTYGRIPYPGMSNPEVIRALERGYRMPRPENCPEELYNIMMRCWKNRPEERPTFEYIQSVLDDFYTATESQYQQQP
Hck-Nef confirm: confirmation of Hck-Nef kinase inhibitors; shares compounds with Hck-Nef inh; Recombinant Hck-YEEI:Nef, Z-Lyte FRET kinase assay; calls only at 10 µM; actives 28% (n = 1,300);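 active means average inhibition of at least 50%, with Z-scores no higher than 3 in both the phospho-tyrosine peptide and fluorescence counterscreens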
Numbers without * were called inactive; i = inactive; · = no result given; + = active, no number. Only some compounds are listed: those with a hit (about 1.3% of all), similar ones and a draw of the others.

SMILES | PERK inh | MDM2 E3 inh | PKD1 kinase inh | Rad51 HR inh | TAG inh | Hck-Nef inh | Hck-Nef confirm
COc1cc(/C=C(\C#N)C(=O)NC2CCCCC2)ccc1OCc1ccc(C(=O)O)cc1 | -0.1 | -2.1 | -2.0 | 4.5 | 4.1 | 52.4* | i
CCCOc1ccccc1C1C(C(=O)OC)=CN(C(C)C)C=C1C(=O)OC | -0.5 | -9.4 | -19.1 | 2.0 | 1.3 | 68.3* | ·
COc1ccc(-c2csc(NC(=O)C3CC(=O)N(c4ccc5c(c4)OCCO5)C3)n2)cc1 (stereo unspecified) | -0.6 | -3.0 | 7.3 | -10.8 | 20.3 | 3.4 | ·
COC(=O)c1sc2ncccc2c1OCc1cccc(Cl)c1 | -0.4 | -7.2 | -5.6 | 1.2 | -6.5 | 2.6 | ·
Cc1cccc(OCCCC(=O)NNC(=O)CCN2CCN(c3ccccc3)CC2)c1 | · | · | · | · | 7.1 | · | ·
O=C(NNc1nc2ccccc2s1)C1CC1 | 3.6* | -7.4 | -0.4 | · | · | 1.6 | ·
O=C(O)C1CCC(Cn2c(SCc3cc(=O)n4cc(Cl)ccc4n3)nc3ccsc3c2=O)CC1 (stereo unspecified) | 2.0 | -8.3 | 1.5 | 20.1 | -8.8 | -1.4 | ·
COc1cccc(NC(=O)c2cnc(SC)nc2)c1 | · | · | · | · | -3.1 | · | ·
COc1ccc(C2=CC3=C(Br)C(=O)C(C)(OC(=O)c4ccco4)C(=O)C3=CO2)cc1 (stereo unspecified) | · | 6.1 | · | -3.7 | -70.0 | 91.9* | +
Cc1ccc2c(cnn2C(=O)CCC(=O)NC2CCCCC2)c1 | · | · | · | · | 15.1 | · | ·
CCOc1cc(/C=N\Nc2nc(-c3ccc(C)cc3)c(NC(C)=O)s2)ccc1O | -0.1 | -14.6 | · | · | -4.9 | 97.3* | +
COc1ccc2[nH]c(O)c(N=NC(=O)Cc3cccs3)c2c1 | 1.4 | · | · | 6.6 | -3.8 | 51.1* | i
Cc1ccc([N+](=O)[O-])cc1N=Nc1c(-c2ccc([N+](=O)[O-])cc2)[nH]n(C(N)=S)c1=O | 0.9 | -26.7 | -1.4 | 8.2 | 8.9 | 81.7* | +
Oc1cc2c(cc1C(c1ccc(Cl)c(Cl)c1)N1CCCC1)OCO2 (stereo unspecified) | 1.6 | -17.2 | 1.7 | 0.5 | 4.5 | 70.0* | i
O=C(COc1ccc(Cl)cc1Cl)N/N=C1\CCCc2ccccc21 | 0.5 | -19.9 | 0.4 | 1.8 | -0.7 | 1.2 | ·
CCN(CC)c1ccc(/C=N/n2nnnc2N)c(O)c1 | -0.1 | -5.9 | -4.3 | -3.1 | · | 57.4* | i
O=C1NC(=S)S/C1=C\C=C\c1ccc([N+](=O)[O-])o1 | 0.4 | · | · | · | 51.2* | 56.1* | +
CCCc1cc(=O)[nH]c(SCC(=O)Nc2cc(S(=O)(=O)N3CCCCC3)ccc2C)n1 | · | · | · | · | -0.3 | · | ·
O=c1[nH]nc(-c2n[nH]c(=O)o2)o1 | · | · | · | · | -6.0 | · | ·
COc1ccccc1NS(=O)(=O)c1cccc(NC(=O)c2sc3ccccc3c2Cl)c1 | -0.1 | -2.0 | -1.4 | · | -4.0 | 154.2* | i
CCCCNC(=O)C1C2C=CC(C2)C1C(=O)O (stereo unspecified) | 0.4 | · | -7.6 | · | · | 4.7 | ·
O=c1[nH][nH]c2c(N=Cc3ccccc3O)ccc(F)c12 | 0.7 | -8.7 | · | 0.1 | · | 59.7* | i
COc1ccc(-c2csc(NC(=O)CSc3nc(C)nc4sc(C(=O)O)c(C)c34)n2)cc1 | 1.0 | -5.9 | · | · | 39.0 | 95.8* | +
COc1ccc(/C=C2\SC(=S)N(C(Cc3ccccc3)C(=O)O)C2=O)cc1 (stereo unspecified) | 0.3 | -19.3 | -3.0 | · | · | 34.0 | ·
COc1ccc(/C=N/Nc2nc(-c3ccc(C)cc3)c(NC(C)=O)s2)cc1OC | -0.6 | -6.7 | · | · | 5.8 | 99.3* | +
COc1c(O)cc2oc(-c3ccc(O)cc3)cc(=O)c2c1O | · | -40.8 | · | 4.0 | -2.8 | 90.5* | +
CCS(=O)(=O)Nc1cccc(-c2nc3cccnc3s2)c1 | 0.4 | 0.8 | · | · | -4.6 | 22.3 | ·
Nc1nn2cc(-c3ccc(Br)cc3)nc2c2ccccc12 | -0.9 | -9.7 | · | 9.4 | 7.2 | 64.4* | i

Bioassay records (PubChem)
